Results reported in ChEMBL document CHEMBL1154688, “Selective Kv1.5 blockers: development of (R)-1-(methylsulfonylamino)-3-[2-(4-methoxyphenyl)ethyl]-4-(4-methoxyphenyl)-2-imidazolidinone (KVI-020/WYE-160020) as a potential treatment for atrial arrhythmia” (J Med Chem, 2009).
In brackets after ≈: the same amount, converted by molar mass.

What was measured:
[1] = Aqueous solubility at pH 7.4 by direct UV method; format: physicochemical; conditions: aqueous medium
In short: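 Solubility measured in pH 7.4 buffer with direct UV read-out.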

[2] = biological target: Potassium voltage-gated channel subfamily A member 5 (Homo sapiens, UniProt P22460); experiment: Inhibition of human Kv1.5 expressed in CHO cells by patch-clamp technique; format: cell-based
In short: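 Human Kv1.5 stably expressed in CHO cells. IC50 was determined by automated patch clamp on the IonWorks platform.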

[3] = Metabolic stability in human liver microsomes assessed as half life; format: ADME, Microsome
In short: (§1)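 Test compound at 1 μM incubated with 1 mg/mL male beagle dog or male human liver microsomal protein. Half-life was determined from compound loss.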

CYP3A4 = CYP3A4 (Homo sapiens, UniProt P08684); experiment: Inhibition of CYP3A4 at 3 uM by fluorescent method; format: ADME
In short: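 CYP3A4 inhibition measured by a fluorescent method.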

[4] = biological target: Voltage-gated inwardly rectifying potassium channel KCNH2 (Homo sapiens, UniProt Q12809); experiment: Inhibition of human ERG by patch-clamp technique
[5] = Oral bioavailability in Beagle dog at 3 mg/kg; format: ADME, organism-based, Canis lupus familiaris; conditions: in vivo
In short: (§2)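 Male beagles dosed orally at 3 mg/kg. Cmax, Tmax, half-life and AUC were taken from plasma levels.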

[6] = Volume of distribution at steady state in Beagle dog at 3 mg/kg, iv; format: ADME, organism-based, Canis lupus familiaris; design: dose 3 mg/kg, route intravenous; conditions: in vivo, read-out: Vdss
In short: (§3)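 Male beagles; single 30 min intravenous infusion at 3 mg/kg. Plasma clearance, steady-state volume of distribution, elimination half-life and AUC were derived from the plasma concentration–time profile.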

[7] = Protein binding in Beagle dog plasma by equilibrium dialysis; format: ADME, cell-free, Canis lupus familiaris; conditions: read-out: PPB (converted)
In short: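 Tritium-labelled compound at 500 ng/mL in male beagle dog or male human plasma. Bound fraction was determined by equilibrium dialysis.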

[8] = biological target: Sodium channel protein type 5 subunit alpha (Homo sapiens, UniProt Q14524); experiment: Inhibition of Nav1.5 expressed in CHO cells by patch-clamp technique; format: cell-based
In short: (§4)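 Electrophysiology IC50 measured in stably transfected cell lines: CHO for Nav1.5, Kv1.1, Kv1.3 and Kv4.3, and HEK for Cav1.3 and Cav1.2.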

Canis familiaris [9] = experiment: Antiarrhythmic activity in Beagle dog atrial/ventricular tachypacing model assessed as decrease in atrial fibrillation at 3 mg/kg, po after 5 to 10 mins; format: functional, Canis lupus familiaris, Heart; design: scale not given: the % may be the effect or the level left
Canis familiaris [10] = experiment: Antiarrhythmic activity in Beagle dog atrial/ventricular tachypacing model assessed as decrease in total atrial fibrillation at 3 mg/kg, po; format: functional, Canis lupus familiaris, Heart; design: scale not given: the % may be the effect or the level left
Canis familiaris [11] = species on record: Canis familiaris; experiment: Antiarrhythmic activity in Beagle dog prolongation of atrial effective refractory period at steady state plasma concentrations of 23 uM; format: functional, Canis lupus familiaris, Heart
[12] = Permeability from basolateral to apical side in human Caco-2 cells at pH 7.4; format: ADME, cell-based; conditions: Caco-2, pH 7.4, read-out: permeability
In short: (§5)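 Caco-2 monolayers at pH 7.4. Bidirectional transport was measured from apical to basolateral and from basolateral to apical. Apparent permeability was reported in cm/s.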

Canis familiaris [13] = experiment: Plasma concentration in Beagle dog at 1.9 mg/kg, iv; format: ADME, organism-based, Canis lupus familiaris; design: dose 1.9 mg/kg, route intravenous; conditions: in vivo
[14] = Plasma clearance in Beagle dog at 3 mg/kg, iv; format: ADME, organism-based, Canis lupus familiaris; design: dose 3 mg/kg, route intravenous; in short: as §3
[15] = AUC in Beagle dog at 3 mg/kg, po; format: ADME, organism-based, Canis lupus familiaris; design: dose 3 mg/kg, route oral; conditions: plasma; in short: as §2
[16] = Half life in Beagle dog at 3 mg/kg, po; format: ADME, organism-based, Canis lupus familiaris; design: dose 3 mg/kg, route oral; conditions: in vivo; in short: as §2
[17] = Cmax in Beagle dog at 3 mg/kg, po; format: ADME, organism-based, Canis lupus familiaris; design: dose 3 mg/kg, route oral; conditions: in vivo; in short: as §2
[18] = Permeability from apical to basolateral side in human Caco-2 cells at pH 7.4; format: ADME, cell-based; conditions: Caco-2, pH 7.4, read-out: permeability; in short: as §5
[19] = Metabolic stability in Beagle dog liver microsomes assessed as half life; format: ADME, Canis lupus familiaris, Microsome; in short: as §1
[20] = biological target: Voltage-dependent L-type calcium channel subunit alpha-1C (Homo sapiens, UniProt Q13936); experiment: Inhibition of Cav1.2 expressed in HEK cells by patch-clamp technique
Cytochrome P450 2C9 = Cytochrome P450 2C9 (Homo sapiens, UniProt P11712); experiment: Inhibition of CYP2C9 in human liver microsomes; format: ADME, Microsome
In short: (§6)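 Reversible inhibition assayed in human liver microsomes at 0.2 mg/mL protein with probe substrates. CYP3A4 used 2.5 μM midazolam and, separately, 50 μM testosterone. CYP2D6 used 10 μM bufuralol. CYP2C9 used 10 μM diclofenac. IC50 was determined.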

[21] = biological target: Potassium voltage-gated channel subfamily A member 1 (Homo sapiens, UniProt Q09470); experiment: Inhibition of Kv1.1 expressed in CHO cells by patch-clamp technique; format: cell-based; in short: as §4
[22] = Tmax in Beagle dog at 3 mg/kg, po; format: ADME, organism-based, Canis lupus familiaris; design: dose 3 mg/kg, route oral; conditions: in vivo; in short: as §2
[23] = biological target: Voltage-dependent L-type calcium channel subunit alpha-1D (Homo sapiens, UniProt Q01668); experiment: Inhibition of Cav1.3 expressed in HEK cells by patch-clamp technique
Cytochrome P450 2D6 = Cytochrome P450 2D6 (Homo sapiens, UniProt P10635); experiment: Inhibition of CYP2D6 in human liver microsomes; format: ADME, Microsome; in short: as §6
Canis familiaris [24] = experiment: Antiarrhythmic activity in Beagle dog atrial/ventricular tachypacing model assessed as decrease in atrial fibrillation at 3 mg/kg, po; format: functional, Canis lupus familiaris, Heart; design: scale not given: the % may be the effect or the level left
Canis familiaris [25] = experiment: Plasma concentration in Beagle dog at 6.3 mg/kg, iv; format: ADME, organism-based, Canis lupus familiaris; design: dose 6.3 mg/kg, route intravenous; conditions: in vivo
[26] = biological target: T1, A-type voltage-gated potassium channel KCND3 (Homo sapiens, UniProt Q9UK17); experiment: Inhibition of Kv4.3 expressed in CHO cells by patch-clamp technique; format: cell-based; in short: as §4
T1 sequence (Q9UK17 whole entry): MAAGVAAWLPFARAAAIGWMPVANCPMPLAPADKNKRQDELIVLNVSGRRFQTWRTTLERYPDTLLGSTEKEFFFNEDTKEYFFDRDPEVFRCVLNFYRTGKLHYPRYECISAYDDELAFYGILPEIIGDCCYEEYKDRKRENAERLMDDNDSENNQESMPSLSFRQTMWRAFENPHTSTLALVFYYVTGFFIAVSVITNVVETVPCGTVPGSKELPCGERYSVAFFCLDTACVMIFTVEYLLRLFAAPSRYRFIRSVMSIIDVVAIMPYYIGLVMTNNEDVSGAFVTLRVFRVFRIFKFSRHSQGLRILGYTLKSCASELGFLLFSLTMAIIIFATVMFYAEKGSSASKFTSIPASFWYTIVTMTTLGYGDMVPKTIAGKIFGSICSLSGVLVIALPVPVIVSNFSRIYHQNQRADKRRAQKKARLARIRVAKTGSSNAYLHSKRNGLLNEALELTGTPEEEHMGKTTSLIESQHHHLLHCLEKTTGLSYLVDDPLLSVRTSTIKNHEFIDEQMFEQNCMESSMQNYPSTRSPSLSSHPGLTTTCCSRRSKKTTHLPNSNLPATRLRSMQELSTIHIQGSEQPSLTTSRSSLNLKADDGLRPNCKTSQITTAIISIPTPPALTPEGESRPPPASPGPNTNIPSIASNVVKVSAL

[27] = Half life in Beagle dog at 3 mg/kg, iv; format: ADME, organism-based, Canis lupus familiaris; design: dose 3 mg/kg, route intravenous; conditions: in vivo; in short: as §3
[28] = biological target: Potassium voltage-gated channel subfamily A member 3 (Homo sapiens, UniProt P22001); experiment: Inhibition of Kv1.3 expressed in CHO cells by patch-clamp technique; format: cell-based; in short: as §4
Canis familiaris [29] = species on record: Canis familiaris; experiment: Antiarrhythmic activity in Beagle dog prolongation of atrial effective refractory period at steady state plasma concentrations of 4.6 uM; format: functional, Canis lupus familiaris, Heart
Cytochrome P450 3A4 = Cytochrome P450 3A4 (Homo sapiens, UniProt P08684); experiment: Inhibition of CYP3A4 in human liver microsomes; format: ADME, Microsome; in short: as §6
[30] = AUC in Beagle dog at 3 mg/kg, iv; format: ADME, organism-based, Canis lupus familiaris; design: dose 3 mg/kg, route intravenous; conditions: plasma; in short: as §3

CYP3A4, sequence (P08684 whole entry): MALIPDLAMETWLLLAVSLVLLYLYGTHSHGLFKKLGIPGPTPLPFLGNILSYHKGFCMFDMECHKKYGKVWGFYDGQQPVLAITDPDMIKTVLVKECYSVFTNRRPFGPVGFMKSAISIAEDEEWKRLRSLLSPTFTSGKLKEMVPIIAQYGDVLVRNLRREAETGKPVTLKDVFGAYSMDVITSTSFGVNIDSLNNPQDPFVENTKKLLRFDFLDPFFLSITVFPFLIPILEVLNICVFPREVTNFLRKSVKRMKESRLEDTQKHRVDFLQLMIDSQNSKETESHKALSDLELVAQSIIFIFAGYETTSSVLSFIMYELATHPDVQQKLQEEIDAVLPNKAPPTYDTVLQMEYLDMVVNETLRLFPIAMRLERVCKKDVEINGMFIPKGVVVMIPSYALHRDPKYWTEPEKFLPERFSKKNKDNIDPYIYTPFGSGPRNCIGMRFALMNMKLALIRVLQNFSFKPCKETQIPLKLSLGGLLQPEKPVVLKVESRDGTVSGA
Potassium voltage-gated channel subfamily A member 5, sequence (P22460 whole entry): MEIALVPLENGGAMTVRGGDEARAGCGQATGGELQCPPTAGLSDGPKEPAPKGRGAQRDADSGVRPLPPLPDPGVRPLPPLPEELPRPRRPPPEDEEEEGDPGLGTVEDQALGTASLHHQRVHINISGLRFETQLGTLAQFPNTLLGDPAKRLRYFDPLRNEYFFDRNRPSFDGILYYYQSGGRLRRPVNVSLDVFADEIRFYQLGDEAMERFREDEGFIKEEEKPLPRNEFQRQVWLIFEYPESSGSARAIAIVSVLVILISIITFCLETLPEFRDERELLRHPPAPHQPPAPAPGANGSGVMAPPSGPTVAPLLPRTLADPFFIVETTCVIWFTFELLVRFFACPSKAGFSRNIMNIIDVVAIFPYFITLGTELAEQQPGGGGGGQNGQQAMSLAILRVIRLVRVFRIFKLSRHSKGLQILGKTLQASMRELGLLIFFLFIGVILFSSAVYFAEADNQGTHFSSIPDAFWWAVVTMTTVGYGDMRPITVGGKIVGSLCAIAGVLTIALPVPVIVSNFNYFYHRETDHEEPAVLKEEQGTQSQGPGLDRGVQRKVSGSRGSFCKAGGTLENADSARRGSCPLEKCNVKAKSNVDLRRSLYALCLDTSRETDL
Voltage-gated inwardly rectifying potassium channel KCNH2, sequence (Q12809 whole entry): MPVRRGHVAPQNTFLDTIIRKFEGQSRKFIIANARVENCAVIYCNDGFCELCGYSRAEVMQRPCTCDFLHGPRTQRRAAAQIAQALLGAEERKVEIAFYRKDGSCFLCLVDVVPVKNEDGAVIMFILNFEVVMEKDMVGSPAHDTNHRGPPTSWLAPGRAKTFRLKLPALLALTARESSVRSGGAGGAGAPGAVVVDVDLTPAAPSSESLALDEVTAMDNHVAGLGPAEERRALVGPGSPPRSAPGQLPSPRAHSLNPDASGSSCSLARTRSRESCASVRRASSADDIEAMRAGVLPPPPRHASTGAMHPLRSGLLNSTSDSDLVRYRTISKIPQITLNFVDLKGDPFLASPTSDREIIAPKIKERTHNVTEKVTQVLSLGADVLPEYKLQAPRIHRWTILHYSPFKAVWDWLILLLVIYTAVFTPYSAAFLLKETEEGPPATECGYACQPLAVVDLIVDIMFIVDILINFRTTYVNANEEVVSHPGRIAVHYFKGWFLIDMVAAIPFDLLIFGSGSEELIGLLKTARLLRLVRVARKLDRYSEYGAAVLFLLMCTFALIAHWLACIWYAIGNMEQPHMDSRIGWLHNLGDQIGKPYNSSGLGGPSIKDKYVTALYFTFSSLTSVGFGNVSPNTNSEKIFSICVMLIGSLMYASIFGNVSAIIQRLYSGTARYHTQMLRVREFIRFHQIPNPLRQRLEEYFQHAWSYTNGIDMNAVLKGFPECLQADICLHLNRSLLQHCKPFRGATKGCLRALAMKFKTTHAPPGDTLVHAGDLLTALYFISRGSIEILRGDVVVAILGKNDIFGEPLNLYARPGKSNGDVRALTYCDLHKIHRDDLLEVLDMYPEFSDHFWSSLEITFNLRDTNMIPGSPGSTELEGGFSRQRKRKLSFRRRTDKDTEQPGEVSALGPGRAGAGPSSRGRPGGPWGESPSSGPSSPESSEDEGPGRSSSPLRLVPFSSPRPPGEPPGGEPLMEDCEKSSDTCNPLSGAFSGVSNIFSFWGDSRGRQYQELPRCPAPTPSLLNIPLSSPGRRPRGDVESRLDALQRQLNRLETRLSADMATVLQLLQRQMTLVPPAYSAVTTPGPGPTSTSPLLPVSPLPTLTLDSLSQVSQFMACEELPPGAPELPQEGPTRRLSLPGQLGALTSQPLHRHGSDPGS
Potassium voltage-gated channel subfamily A member 3, sequence (P22001 whole entry): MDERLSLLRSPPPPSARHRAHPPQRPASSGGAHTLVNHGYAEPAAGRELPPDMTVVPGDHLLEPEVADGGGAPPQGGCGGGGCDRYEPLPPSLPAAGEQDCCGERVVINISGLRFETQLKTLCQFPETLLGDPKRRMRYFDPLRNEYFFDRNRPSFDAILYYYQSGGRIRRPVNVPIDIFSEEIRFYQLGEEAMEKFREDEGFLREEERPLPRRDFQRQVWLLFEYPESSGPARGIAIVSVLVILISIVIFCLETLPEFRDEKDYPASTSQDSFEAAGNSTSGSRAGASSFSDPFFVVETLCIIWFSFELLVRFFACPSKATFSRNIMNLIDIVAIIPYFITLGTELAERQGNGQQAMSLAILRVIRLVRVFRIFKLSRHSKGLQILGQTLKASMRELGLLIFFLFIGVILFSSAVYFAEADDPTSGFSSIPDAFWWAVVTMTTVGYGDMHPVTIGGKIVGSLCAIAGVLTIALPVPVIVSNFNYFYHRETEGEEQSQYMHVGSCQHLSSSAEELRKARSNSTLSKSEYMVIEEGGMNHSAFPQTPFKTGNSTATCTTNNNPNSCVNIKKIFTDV
Cytochrome P450 3A4, sequence (P08684 whole entry): as the sequence (P08684 whole entry) above
Voltage-dependent L-type calcium channel subunit alpha-1C, sequence (Q13936 whole entry): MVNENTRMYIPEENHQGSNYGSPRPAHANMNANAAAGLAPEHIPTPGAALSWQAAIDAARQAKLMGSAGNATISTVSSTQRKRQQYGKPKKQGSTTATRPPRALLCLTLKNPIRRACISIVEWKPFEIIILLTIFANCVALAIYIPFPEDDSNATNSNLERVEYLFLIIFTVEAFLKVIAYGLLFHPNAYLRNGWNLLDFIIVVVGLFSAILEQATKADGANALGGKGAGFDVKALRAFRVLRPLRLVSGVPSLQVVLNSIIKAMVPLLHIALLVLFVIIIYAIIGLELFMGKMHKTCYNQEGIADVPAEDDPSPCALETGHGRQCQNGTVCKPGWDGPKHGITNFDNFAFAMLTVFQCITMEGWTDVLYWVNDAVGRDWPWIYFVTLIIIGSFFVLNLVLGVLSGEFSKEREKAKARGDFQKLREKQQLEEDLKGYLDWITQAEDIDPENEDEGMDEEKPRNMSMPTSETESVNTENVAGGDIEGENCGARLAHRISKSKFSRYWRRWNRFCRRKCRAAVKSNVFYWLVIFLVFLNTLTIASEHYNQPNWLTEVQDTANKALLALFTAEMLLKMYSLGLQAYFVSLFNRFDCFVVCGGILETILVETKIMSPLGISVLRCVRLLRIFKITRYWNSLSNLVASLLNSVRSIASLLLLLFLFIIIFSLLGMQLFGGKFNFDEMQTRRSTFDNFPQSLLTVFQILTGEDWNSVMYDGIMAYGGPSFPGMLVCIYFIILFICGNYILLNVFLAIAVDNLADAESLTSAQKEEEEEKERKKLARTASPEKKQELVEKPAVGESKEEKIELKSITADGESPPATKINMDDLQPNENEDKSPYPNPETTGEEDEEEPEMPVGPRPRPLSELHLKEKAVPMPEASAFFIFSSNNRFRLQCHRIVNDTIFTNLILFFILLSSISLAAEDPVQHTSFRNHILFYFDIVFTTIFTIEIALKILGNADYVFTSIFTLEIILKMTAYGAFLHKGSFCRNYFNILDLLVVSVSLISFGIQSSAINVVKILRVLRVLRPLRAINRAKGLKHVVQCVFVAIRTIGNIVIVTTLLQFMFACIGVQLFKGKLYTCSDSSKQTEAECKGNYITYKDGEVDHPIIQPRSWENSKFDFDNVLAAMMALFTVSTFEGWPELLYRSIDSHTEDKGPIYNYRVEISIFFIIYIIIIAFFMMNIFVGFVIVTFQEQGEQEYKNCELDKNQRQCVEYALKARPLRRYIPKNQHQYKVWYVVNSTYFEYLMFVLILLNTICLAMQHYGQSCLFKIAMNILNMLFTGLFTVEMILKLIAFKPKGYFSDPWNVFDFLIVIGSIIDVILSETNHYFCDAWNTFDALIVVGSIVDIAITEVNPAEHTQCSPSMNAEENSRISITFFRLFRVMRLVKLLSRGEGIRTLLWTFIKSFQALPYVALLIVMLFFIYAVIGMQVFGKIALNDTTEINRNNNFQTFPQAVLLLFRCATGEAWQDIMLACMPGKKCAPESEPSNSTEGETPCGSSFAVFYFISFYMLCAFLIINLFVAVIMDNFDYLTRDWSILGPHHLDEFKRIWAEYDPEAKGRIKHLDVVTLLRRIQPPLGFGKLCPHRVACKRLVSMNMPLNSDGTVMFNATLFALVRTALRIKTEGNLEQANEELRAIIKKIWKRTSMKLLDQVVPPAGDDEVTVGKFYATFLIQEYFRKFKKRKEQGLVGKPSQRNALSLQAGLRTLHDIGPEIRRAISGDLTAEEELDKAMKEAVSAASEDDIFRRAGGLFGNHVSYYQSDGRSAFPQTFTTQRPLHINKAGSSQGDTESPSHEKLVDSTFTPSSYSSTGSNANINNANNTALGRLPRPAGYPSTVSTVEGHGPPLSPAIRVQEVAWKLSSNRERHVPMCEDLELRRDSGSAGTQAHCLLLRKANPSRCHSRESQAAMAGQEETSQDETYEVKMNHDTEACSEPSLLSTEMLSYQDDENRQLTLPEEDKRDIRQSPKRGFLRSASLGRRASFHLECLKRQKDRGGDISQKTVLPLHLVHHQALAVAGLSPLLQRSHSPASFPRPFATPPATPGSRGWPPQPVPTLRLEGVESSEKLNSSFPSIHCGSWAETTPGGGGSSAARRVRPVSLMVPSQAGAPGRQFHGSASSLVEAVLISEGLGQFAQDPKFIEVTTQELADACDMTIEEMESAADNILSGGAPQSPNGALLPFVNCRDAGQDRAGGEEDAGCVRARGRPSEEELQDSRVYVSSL

COc1ccc(CCN2C(=O)N(NS(=O)(=O)Cc3cccnc3)C[C@@H]2c2ccc(OC)cc2)cc1 showed a solubility [1] of 23 µg/mL (≈ 46.3 µM), an IC50 [2] of 0.6 µM and a half-life [3] of 3 min. The inhibition at 3 µM (CYP3A4) was 90%.
With COc1ccc(CCN2C(=O)N(NS(C)(=O)=O)C[C@@H]2c2ccc(OC)cc2)cc1 the solubility [1] was 100 µg/mL (≈ 238 µM), the IC50 [2] was 0.33 µM and the half-life [3] was 16 min. It also gave an inhibition at 3 µM (CYP3A4) of 50% and an IC50 [4] of 26.7 µM.
With COc1ccc(CCN2C(=O)N(NS(C)(=O)=O)C[C@H]2c2ccc(OC)cc2)cc1 the bioavailability [5] was 82%, the Vd [6] was 2.2 L/kg and the fraction unbound [7] was 0.1. For the same molecule, the solubility [1] was 65 µg/mL (≈ 155 µM), the IC50 [2] was 0.48 µM and the IC50 [8] was > 30 µM. The Activity (Canis familiaris [9]) was 63%, the Activity (Canis familiaris [10]) was 52% and the half-life [3] was 30 min. It also gave an Activity (Canis familiaris [11]) of 17%, a Papp B→A [12] of 39 ×10⁻⁶ cm/s and a concentration (Canis familiaris [13]) of 4.6 µM. It also gave a clearance [14] of 23 mL/min/kg, an AUC [15] of 1990 ng·h/mL and a half-life [16] of 102 min. The Cmax [17] was 469 ng/mL, the Papp A→B [18] was 40 ×10⁻⁶ cm/s and the half-life [19] was 11 min. For the same molecule, the IC50 [20] was > 30 µM, the IC50 (Cytochrome P450 2C9) was 47 µM and the IC50 [21] was 2.66 µM. It also gave an inhibition at 3 µM (CYP3A4) of 45%, a Tmax [22] of 60 min and an IC50 [4] of 15.1 µM. For the same molecule, the IC50 [23] was 23.4 µM, the IC50 (Cytochrome P450 2D6) was 180 µM and the Activity (Canis familiaris [24]) was 55%. For the same molecule, the concentration (Canis familiaris [25]) was 23 µM, the IC50 [26] was 3.87 µM and the half-life [27] was 72 min. The IC50 [28] was 1.41 µM, the Activity (Canis familiaris [29]) was 12% and the IC50 (Cytochrome P450 3A4) was 37 µM. It also gave an AUC [30] of 2410 ng·h/mL.
With COc1ccc(CCN2C(=O)N(NS(=O)(=O)Cc3ccccc3)C[C@@H]2c2ccc(OC)cc2)cc1 the solubility [1] was 1 µg/mL (≈ 2.02 µM), the IC50 [2] was 0.34 µM and the half-life [3] was 3 min. For the same molecule, the inhibition at 3 µM (CYP3A4) was 82% and the IC50 [4] was 4.4 µM.
